Results from different studies.
Lines come from different studies, so protocols differ.
Observed: cell growth or viability

SMILES | cell line | technique | time | IC50 [nM]
COc1cccc(Oc2ccccc2NC(=O)[C@H](C)NC(=O)c2cccc3ccccc23)c1 | NCI-H358 |  |  | 1800
CC(=O)C1=C(C)Nc2sc(C(=O)c3ccc(Cl)c(Cl)c3)c(N)c2C1c1cccnc1 (stereo not shown) | HMC3 | imaging |  | 41900
Cc1cc(C)cc(COc2cc3c(cc2OCc2cc(C)cc(C)c2)[C@H]2C[C@](O)(Cc4cn(Cc5cnccn5)nn4)C[C@H](C)N2CC3)c1 | ASPC1 | MTT |  | 753
NCCOc1cc(NC(=O)c2cccc(C(=O)Nc3cc(OCCN)c4ccccc4n3)n2)nc2ccccc12 | WI-38 | ATP luminescence | 72 h | 1100
Cc1cc(C)cc(COc2cc3c(cc2OCc2cc(C)cc(C)c2)[C@H]2C[C@](O)(Cc4cn(Cc5ccc(O)cc5)nn4)C[C@H](C)N2CC3)c1 | ASPC1 | MTT |  | 450
C=C(C)C(=O)Nc1ccc(-c2c(-c3ccc(Oc4nccc(C)n4)c(F)c3)c3c(N)ncnc3n2C)cc1 | AN3-CA | ATP luminescence | 96 h | 13.7
CC(C)c1n[nH]c2c(Nc3ccccc3)nc(CNCc3ccccc3)cc12 | WI-38 | MTS | 48 h | 7000
COc1ccc(CCc2cc(C(=O)c3cc(OC)c(OC)c(OC)c3)c(N)s2)cc1 | Molt4/C8 |  |  | > 10000
Cc1cccc(-n2ncc(Br)c(Br)c2=O)c1 | NHBE | resazurin | 96 h | 1610
O=c1c(O[C@@H]2O[C@H](CO)[C@@H](O)[C@H](O)[C@H]2O)c(-c2ccc(O)c(O)c2)oc2cc(O)cc(O)c12 | RT-4 | ATP luminescence | 72 h | 20100
COc1cc(Nc2nccc(-c3cnn4nc(OC)ccc34)n2)cc(C(F)(F)F)c1 | HEC-1-A | ATP luminescence |  | 1000
Cc1cc(C)cc(COc2cc3c(cc2OCc2cc(C)cc(C)c2)[C@H]2C[C@](O)(Cc4cn(CCCCCCNC(=O)[C@@H](CC(C)C)NC(=O)[C@@H](O)[C@H](N)Cc5ccccc5)nn4)C[C@H](C)N2CC3)c1 | ASPC1 | MTT |  | 1480
C#CCOc1cc(C(=O)Nc2cc(OCCCN)c3ccccc3n2)nc(C(=O)Nc2cc(OCCCN)c3ccccc3n2)c1 | WI-38 | ATP luminescence | 72 h | 3500
Cc1cc(C)cc(COc2cc3c(cc2OCc2cc(C)cc(C)c2)C2CC(O)(Cc4cn(CCCCCCOc5cccc6c5C(=O)N(C5CCC(=O)NC5=O)C6=O)nn4)CC(C)N2CC3)c1 (stereo not shown) | ASPC1 | MTT |  | 880
CC(C)C[C@H](NC(=O)[C@H](Cc1ccccc1)NC(=O)c1cnccn1)B(O)O | KARPAS-299 | ATP luminescence |  | 5.2
Cc1cc(C)cc(COc2cc3c(cc2OCc2cc(C)cc(C)c2)C2CC(O)(Cc4cn(CCC(=O)Nc5cccc6c5C(=O)N(C5CCC(=O)NC5=O)C6=O)nn4)CC(C)N2CC3)c1 (stereo not shown) | ASPC1 | MTT |  | 3290
CNc1ncc2cc(-c3ccc(-c4cccc(C)n4)cc3Cl)c(=O)n(C[C@H]3OC[C@H](N)CO3)c2n1 | HPAF-II | MTT | 24 h | 30200
Cc1cc(C)cc(COc2cc3c(cc2OCc2cc(C)cc(C)c2)[C@@H]2C[C@@](O)(Cc4cn(Cc5ccc(S(C)(=O)=O)cc5)nn4)C[C@@H](C)N2CC3)c1 | ASPC1 | MTT |  | 513
CN1CCN(c2ccc3nc(-c4c(N)c5c(F)cccc5[nH]c4=O)[nH]c3c2)CC1 | RT-4 | MTT | 5 days | 100
